Series [1] can be described thus: folding enthalpy; higher = less favourable; fluorescence melt of hairpins on a sequencing array, two-state fit. As to conditions: sodium 0.088 M. Put shortly:
(§1)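 Cy3 fluorescence of library hairpins on a sequenced MiSeq flow cell, with annealed Cy3 and quencher oligos, was imaged in 50 mM Na-HEPES pH 8.0, 25 mM NaCl in 2.5 °C steps up to 60 °C. Signals were normalised to pre-quench Cy3 and to control variants. Melting temperature and folding enthalpy came from bootstrapped two-state fits, inverse-variance combined over four replicates. Fitted temperatures were raised by 9.35 °C to match UV melts.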

Series [2] is described as follows: melting temperature; fluorescence melt of hairpins on a sequencing array, two-state fit, raised by 9.35 °C to match UV melts. As to conditions: sodium 0.088 M. The essentials: as §1

In the case of GCAGCGCGAAAGCGAAGC ((..(((....)))..)), in series [1], the folding enthalpy is -18.7 kcal/mol. Moreover, the Tm in series [2] amounted to 57.5 °C.

On to GACCTCCGAAAGGACGTC (((.(((....))).))), for which the folding enthalpy in series [1] is -27.3 kcal/mol. Also, in series [2], the Tm was 42 °C.

Consider GGGTGTGGAAACACACTC (.(((((....))))).), for which the folding enthalpy in series [1] was -23.5 kcal/mol. The Tm in series [2] came out at 55.4 °C.

On to GCCGTGCGAAAGCCTGGC (((..((....))..))), for which, in series [1], the folding enthalpy was -20.4 kcal/mol. In addition, the Tm in series [2] is 56.2 °C.

Consider GGGCACCCGAAAGGGCCC (((..(((....)))))), for which the folding enthalpy in series [1] was -36.7 kcal/mol. The Tm in series [2] turned out to be 58 °C.

Regarding GCTATGCGAAAGCATGGC ((.((((....)))).)), in series [1], the folding enthalpy was -32 kcal/mol. The Tm in series [2] was 65 °C.

For GACTTACGAAAGTATGTC (((.(((....))).))), the folding enthalpy in series [1] is -32.9 kcal/mol. The Tm in series [2] stood at 47.8 °C.

GCCATCGAAAGATGCGGC ((((((....)))..))): the folding enthalpy in series [1] is -16.6 kcal/mol. The Tm in series [2] was found to be 49.2 °C.

As for GCCTGCCCGAAAGGGGGC (((..(((....)))))), in series [1], the folding enthalpy is -12.6 kcal/mol. In addition, the Tm in series [2] was 58.1 °C.

For the sequence GATCATGAAATGATC ((((((...)))))), the folding enthalpy in series [1] is -40.9 kcal/mol. Besides, the Tm in series [2] was found to be 58.9 °C.

Regarding GATAGACGAAAGTCATC (((.(((....)))))), in series [1], the folding enthalpy was -15.4 kcal/mol. Moreover, the Tm in series [2] amounted to 38.4 °C.

As to GTTACCCGAAAGGGGAAC (((.(((....))).))), the folding enthalpy in series [1] was -32.2 kcal/mol. Also, the Tm in series [2] was 61.5 °C.

For the sequence GATCGTAATACGATC ((((((...)))))), the folding enthalpy in series [1] was -41.5 kcal/mol. In addition, the Tm in series [2] was found to be 53.5 °C.

GCATGCGAAAGCACGTGC ((((((....)))..))): the folding enthalpy in series [1] is -19.2 kcal/mol. Further, in series [2], the Tm is 39.8 °C.

For the sequence GTAGTTACGAAAGTATAC (((..(((....)))))), the folding enthalpy in series [1] was -10.3 kcal/mol. For the same sequence, the Tm in series [2] is 23.9 °C.

Consider GCAGGCGAAAGCCGCTGC ((((((....)))..))), for which the folding enthalpy in series [1] was -14.8 kcal/mol. In addition, the Tm in series [2] worked out at 68 °C.

As to GCGCCGCGAAAGCACCGC (((..((....))..))), the folding enthalpy in series [1] is -16.7 kcal/mol. The Tm in series [2] came to 46.2 °C.

With GTGCTAGGAAACTAACAC (((.(((....))).))), in series [1], the folding enthalpy is -27.7 kcal/mol. In addition, the Tm in series [2] is 34.4 °C.

Consider GGGCCATCGAAAGATCCC (((..(((....)))))), for which the folding enthalpy in series [1] is -16.4 kcal/mol. The Tm in series [2] amounted to 31.6 °C.

For GCGACGGGAAACCACCGC (((..((....))..))), the folding enthalpy in series [1] was -25.4 kcal/mol. In series [2], the Tm turned out to be 40.2 °C.

Regarding GGAACCGAAAGGTAATCC ((((((....)))..))), the folding enthalpy in series [1] was -9.87 kcal/mol. Besides, the Tm in series [2] is 26.8 °C.

As to GGCGCTGGAAACAGTGCC (((.(((....))).))), the folding enthalpy in series [1] was -49.2 kcal/mol. Besides, the Tm in series [2] is 62.6 °C.

As for GTTAGCGAAAGCTCGAAC ((((((....)))..))), the folding enthalpy in series [1] was -7.85 kcal/mol. The Tm in series [2] was found to be 22.9 °C.

Consider GCTTTCCGAAAGGACAGC (((.(((....))).))), for which the folding enthalpy in series [1] was -35.7 kcal/mol. Moreover, in series [2], the Tm was 49.9 °C.

For GGTTGAACGAAAGTTACC (((..(((....)))))), in series [1], the folding enthalpy is -13.2 kcal/mol. Moreover, the Tm in series [2] is 31.1 °C.

For the sequence GAAATCGGAAACGACTTC (((.(((....))).))), the folding enthalpy in series [1] is -24.8 kcal/mol. In addition, the Tm in series [2] is 32.4 °C.

GACAGGACGAAAGTCGTC (((..(((....)))))): the folding enthalpy in series [1] was -16.7 kcal/mol. For the same sequence, in series [2], the Tm amounted to 42.6 °C.

In the case of GATCTAGATATAGATC ((((((....)))))), the folding enthalpy in series [1] is -34.4 kcal/mol. Moreover, the Tm in series [2] stood at 46.8 °C.

Consider GAGGACCGAAAGGTCTC (((.(((....)))))), for which the folding enthalpy in series [1] was -10.9 kcal/mol. Further, the Tm in series [2] was found to be 46.5 °C.

As for GATCCCGCGGGGGATC ((((((....)))))), the folding enthalpy in series [1] is -31 kcal/mol. The Tm in series [2] came to 59.9 °C.

(Values after the array DNA melting data of Ke et al. (doi:10.1101/2024.01.08.574731).)
